Experimental data collected from several papers.
Protocols differ between the studies behind these lines.
PDE8A: High affinity cAMP-specific and IBMX-insensitive 3',5'-cyclic phosphodiesterase 8A (PDE8A, Homo sapiens, UniProt O60658)
BCKDK: Branched-chain alpha-ketoacid dehydrogenase kinase (BCKDK, Homo sapiens, UniProt O14874)
OPRM1: Mu-type opioid receptor (OPRM1, Homo sapiens, UniProt P35372)

SMILES | target | test | test system | conditions | IC50 [µM]
COc1ccc(C2=NN(C3CCCCCC3)C(=O)[C@@H]3CC=CC[C@H]23)cc1-c1ccc(C(N)=O)cc1 (relative stereo) | PDE8A | enzyme activity, inhibitor |  |  | > 10
CC1=CC[C@H]2[C@@H]([C@@H]1CC[C@H]1[C@]3(C)CC[C@H](O)C(C)(C)O[C@H]3CC[C@]1(C)O)C(C)(C)CC[C@]2(C)O | ATP-dependent translocase ABCB1 (ABCB1, Homo sapiens, UniProt P08183) | transporter efflux, inhibitor, fluorescence | KB-V1 | 10 min | 50 to 100
C=C(C)[C@@H]1CCC(C)=C[C@H]1c1c(O)cc(CCC)cc1O | Polyunsaturated fatty acid 5-lipoxygenase (ALOX5, Homo sapiens, UniProt P09917) | enzyme activity in cells, inhibitor |  |  | 7.6
CN[C@H]1CC[C@@H](c2ccc(Cl)c(Cl)c2)c2ccccc21 | Tyrosine-protein phosphatase non-receptor type 7 (PTPN7, Homo sapiens, UniProt P35236) | enzyme activity, inhibitor, fluorescence |  |  | 110
CC/C=C\C/C=C\C/C=C\C/C=C\C/C=C\CCCC(=O)O | DNA polymerase subunit gamma-1 (POLG, Homo sapiens, UniProt P54098) | enzyme activity, inhibitor |  |  | 23.9
CSc1ccc(/C=C2/C(C)=C(CC(=O)O)c3cc(F)ccc32)cc1 | PDE8A | enzyme activity, inhibitor |  |  | > 100
CC[C@H](C)[C@H](NC(C)=O)C(=O)N[C@@H](CCC(=O)O)C(=O)N[C@H](C(=O)N[C@H](C=O)CC(=O)O)[C@@H](C)O | Caspase-5 (CASP5, Homo sapiens, UniProt P51878) | enzyme activity, inhibitor |  |  | 0.00644
CCCCc1ncc(/C=C(\Cc2cccs2)C(=O)O)n1Cc1ccc(C(=O)O)cc1 | BCKDK | enzyme activity, inhibitor |  |  | 76.4
C=CC(=O)Nc1cc(Nc2nccc(Nc3cc(Cl)c(F)cc3C(C)(C)O)n2)c(OC)cc1N1CC[C@@H](N(C)C)C1 | Tyrosine-protein kinase Yes (YES1, Homo sapiens, UniProt P07947) | enzyme activity, inhibitor |  | with preincubation | 2.9
CCCCC1=NC2(CCCC2)C(=O)N1Cc1ccc(-c2ccccc2-c2nnn[nH]2)cc1 | BCKDK | enzyme activity, inhibitor |  |  | 32.9
CCCC[C@H](NC(=O)[C@H](C)c1c(C)[nH]c2ccc(O)cc12)c1ncc(-c2cc3ccccc3nc2OC)[nH]1 | OPRM1 | cell-free assay |  |  | 4.61
Cc1nccc2c1c(=O)n(C)c1cc(OC[C@@H](N)CC(C)C)c(C#N)cc21 | OPRM1 | cell-free assay |  |  | > 30
CCCCc1nc(Cl)c(CO)n1Cc1ccc(-c2ccccc2-c2nn[nH]n2)cc1 | BCKDK | enzyme activity, inhibitor |  |  | 19.8
O=C1NC(=O)/C(=C/c2ccc(OCCNc3nc4c(cnn4C4CCCC4)c(=O)[nH]3)c(F)c2)S1 | PDE8A | enzyme activity, inhibitor |  |  | 0.199
NC(=O)c1ccc[n+]([C@@H]2O[C@H](COP(=O)([O-])OP(=O)(O)OC[C@H]3O[C@@H](n4cnc5c(N)ncnc54)[C@H](O)[C@@H]3O)[C@@H](O)[C@H]2O)c1 | Protein mono-ADP-ribosyltransferase PARP10 (PARP10, Homo sapiens, UniProt Q53GL7) | enzyme activity, inhibitor |  |  | 456
CCc1cc(/C(C)=N/OCc2ccc(C3CCCCC3)c(C(F)(F)F)c2)ccc1CN1CC(C(=O)O)C1 | Cytochrome P450 2A6 (CYP2A6, Homo sapiens, UniProt P11509) | enzyme activity, inhibitor | human, liver microsomes | 20 min | > 1.1
N#Cc1ccc(COc2ccccc2C=NNS(=O)(=O)c2ccc3ccccc3c2)cc1 | UDP-N-acetylmuramoylalanine--D-glutamate ligase (murD, Escherichia coli K-12, UniProt P14900) | enzyme activity, inhibitor, absorbance |  |  | 62
